From PubChem
Most compounds without a hit are left out; they make up all but 3.5% or so of the library.
RGS4 inh – inhibitors of human RGS4 | B-score at 10 µM | 310,000 compounds, 0.45% hits | HEK293 M3R/RGS4 inducible, Fluo-4 calcium flux; stronger effect = higher value; triggered by carbachol at its EC20 | AID 463165;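 active = B-score, a plate-corrected calcium signal, over three deviations above library mean, with baseline fluorescence within five deviations of library mean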;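 note: RGS4 expression induced by doxycycline in cells with stable M3 receptor; B-score is computed from the integrated fluorescence ratio over baseline after carbachol; higher B-score means a larger calcium signal and so more RGS4 inhibition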
Target sequence (P49798 whole entry, looked up): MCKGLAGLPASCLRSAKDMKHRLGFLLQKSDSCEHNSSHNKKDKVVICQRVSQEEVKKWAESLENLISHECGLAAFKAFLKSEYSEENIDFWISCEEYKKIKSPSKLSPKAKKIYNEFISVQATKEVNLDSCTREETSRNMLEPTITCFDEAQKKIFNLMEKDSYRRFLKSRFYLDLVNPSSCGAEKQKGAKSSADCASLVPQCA
MrgX1 antagonist – human MrgX1 receptor antagonism, primary screen; Q96LB2; MRGX1-HEK293 calcium flux, Fluo-4, BAM8-22 antagonism; stronger effect = lower value; B-score at 10 µM; 310,000 compounds, 1.3% hits; AID 588676;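 active = calcium-response B-score plate-corrected more than 3 library SD below zero, starting fluorescence within 5 deviations, no agonist response on first addition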;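 note: peak minus trough fluorescence over baseline after final BAM8-22 challenge near maximal dose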
Target sequence (Q96LB2 whole entry, looked up): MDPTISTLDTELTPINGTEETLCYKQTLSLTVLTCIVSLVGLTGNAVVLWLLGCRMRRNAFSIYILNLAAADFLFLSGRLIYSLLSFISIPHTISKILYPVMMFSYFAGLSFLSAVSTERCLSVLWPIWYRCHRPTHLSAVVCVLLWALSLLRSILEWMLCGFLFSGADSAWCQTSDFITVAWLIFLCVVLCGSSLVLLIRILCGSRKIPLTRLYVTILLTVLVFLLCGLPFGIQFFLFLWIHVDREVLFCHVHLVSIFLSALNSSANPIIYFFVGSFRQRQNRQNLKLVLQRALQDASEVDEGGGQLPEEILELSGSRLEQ
RGS4 pot – potentiators or activators of RGS4. HEK293 M3R/inducible RGS4, carbachol calcium flux Fluo4; stronger effect = lower value. B-score at 10 µM. 310,000 compounds, 0.92% hits. AID 463111;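 active = B-score of the integrated calcium signal more than 4 SD below the library mean, with starting fluorescence not abnormally high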;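 note: negative B-score means reduced calcium response which marks RGS4 activation or potentiation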
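Assay system: Inducible-RGS4 HEK293 cells carrying M3 receptor | Schedule: Compound preincubation 20 min at room temperature before agonist | Signal: Kinetic calcium fluorescence imaging with Fluo4-AM dye, 2 µM | Read-out basis: B score from integrated fluorescence ratio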
MrgX1 PAM – allosterically activates human MrgX1 receptor signaling; 310,000 compounds, 0.63% hits; Q96LB2; B-score at 10 µM; MrgX1-HEK293, Fluo-4 calcium flux, FDSS; stronger effect = higher value; AID 588675;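 active = plate-corrected calcium response at least 3 library SD above typical, normal starting fluorescence, not activating the receptor alone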;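 note: compound read alongside a low EC10 to EC30 dose of BAM8-22 agonist; peak minus trough fluorescence over baseline measured at the second addition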
MrgX1 agonist – agonists of human MrgX1 receptor; Q96LB2; B-score at 10 µM; MrgX1-HEK293 cells, Fluo-4 calcium fluorescence, agonist mode; stronger effect = higher value; AID 588627; 310,000 compounds, 0.44% hits;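 active = calcium response B-score plate-corrected fluorescence ratio at least 3 library SD, with starting fluorescence B-score inside 5 SD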
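Test system: HEK293 cells stably expressing human MrgX1 receptor; Input: fifteen thousand cells per well; Dosing: compound delivered in addition one of three; Schedule: overnight seeding, then 1 h dark dye loading; Technique: Fluo-4 NW calcium fluorescence; Measure: B-scored fluorescence response ratio; Controls: positive and negative controls per plate.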
Numbers stand for hits; 0 = inactive; - = no result shown; ! = a repeat was not active.

SMILES	RGS4 inh	MrgX1 antagonist	RGS4 pot	MrgX1 PAM	MrgX1 agonist
C=CCOc1ccccc1CNCCCN1CCOCC1	0	-7.3	0	0	0
CCOCC(=O)Nc1cc(C)on1	0	0	0	0	0
CCCn1c(NC(=O)CCS(=O)(=O)c2ccc(C)cc2)nc2ccccc21	0	0	0	0	0
N#CCCS(=O)(=O)c1nnnn1-c1ccccc1	-	0	-	0	42
O=C(CCCC(=O)N(CC(=O)NC1CCCCC1)c1ccccc1F)Nc1ccccn1	0	0	0	0	0
COc1cc(/C=C/c2cc(OC(C)=O)c3ccccc3n2)c(OC(C)=O)c([N+](=O)[O-])c1	0	0	0	0	0
c1ccc(-c2ccccc2-n2cnnn2)cc1	0	0	0	0	0
CC(=O)OC(C[N+]1(C)CCCCCC1)c1ccccc1 (stereo unspecified)	0	0	-7.01	0	0
CC(=O)NN1C(=O)/C(=C\c2ccccc2)SC1=S	0	0	0	9.5	0
Clc1cccc(-c2nc(NCc3cccnc3)c3ccccc3n2)c1	0	0	0	0	0
CSc1ccccc1NC(=O)CN(C1CCCCC1)S(C)(=O)=O	0	0	0	0	0
O=C1/C(=C\c2ccc(O)cc2)SC(=S)N1/N=C/c1ccc(O)cc1	0	0	0	0	39
CN(C)c1ccc(-c2n(C)c3ccccc3[n+]2C)cc1	0	-8.75	0	0	0
O=[N+]([O-])c1cc(Br)c(Nc2ccccc2)c([N+](=O)[O-])c1	0	0	0	6.6	0
COc1ccc(OC)c(CNc2ncc(-c3cccc([N+](=O)[O-])c3)n2C)c1	0	0	-7.04	0	0
O=Cc1nc(-c2ccccc2Cl)n2ccccc12	0	-6.32	0	0	0
Cc1cccc2c(=O)c(Br)c(C)n(Cc3ccccc3)c12	0	0	0	0	0
COc1ccc(Cl)cc1C(=O)NNC(=S)NC(=O)c1cc(-c2ccc(Cl)cc2)nc2ccccc12	0	-7.3	-8.4	0	0
O=C(Cn1nnc2ccccc2c1=O)NCCc1ccc(F)cc1	0	-4.98	0	0	0
Cc1onc(-c2cccc(Cl)c2Cl)c1C(=O)O/N=C(\N)c1ccc([N+](=O)[O-])o1	0	0	-8.7	0	0
COc1ccc(N2CCN(S(=O)(=O)c3c(C(=O)N4CCOCC4)c(C)n(C)c3C)CC2)cc1	0	0	0	0	0
CCn1nnc2cc(C(=O)Nc3cc(S(C)(=O)=O)ccc3Cl)ccc21	0	0	0	0	0
Cc1nc(CNS(=O)(=O)c2cccs2)cs1	0	0	0	0	0
COC(=O)C1=C(C)N(CC2CC2)C(=O)N[C@H]1c1ccccc1	0	0	0	0	0
CCOC(=O)C1(Cc2ccccc2C)CCCN(C(=O)c2ccc3nccnc3c2)C1 (stereo unspecified)	0	0	-7.12	0	0
SMILES	RGS4 inh	MrgX1 antagonist	RGS4 pot	MrgX1 PAM	MrgX1 agonist
Cc1ccc(C2=Nc3ccccc3N(C(=O)c3ccccc3)C(C)C2)cc1 (stereo unspecified)	0	-8.87	0	0	0
CCOC(=O)C1CCN(C(=O)c2ccc3c(Cl)c4c(nc3c2)CCCC4)CC1	0	0	0	0	0
O=C(Nc1cccc(C(F)(F)F)c1)c1ccc2nc(-c3ccco3)c(-c3ccco3)nc2c1	0	-5.6	0	0	0
C#CCN1C(=O)S/C(=C\c2ccc(-c3ccc(C(=O)O)cc3C)o2)C1=O	0	0	0	8.1	0
CSc1cccc(NC(=O)CCS(=O)(=O)c2cccc3nonc23)c1	0	0	0	0	0
CCCCCCc1nc2ccccc2c(=O)n1N	0	0	0	9.05	0
CN(C(=O)c1ccc2c(c1)OCO2)C1(C)CCS(=O)(=O)C1 (stereo unspecified)	0	0	0	0	0
COc1ccccc1N1CCN(C(=O)c2sc3nc(C)nc(N4CCN(c5ccccn5)CC4)c3c2C)CC1	0	0	-8.2	0	0
CCc1cc2c(-c3ccccc3)cc(=O)oc2c(CN2CCOCC2)c1O	0	0	0	0	42.6
COc1ccc(Nc2cc(C)nc(N)n2)cc1	0	0	0	0	0
CCN(CC)CCC(C)OC(c1ccccc1)c1ccccc1 (stereo unspecified)	0	0	-8.69	0	0
COc1ccc(NS(=O)(=O)c2cccs2)cc1S(=O)(=O)N1CCOCC1	0	0	0	0	0
CCOC(=O)CC(=O)CSc1nc(C)cc(-c2cccnc2)c1C#N	0	0	0	0	0
CS(=O)(=O)N(CC(=O)Nc1ccc(F)c(F)c1)c1cccc([N+](=O)[O-])c1	0	0	0	8.55	0
O=C(O)CCCCCN1C(=O)/C(=C\c2ccncc2)SC1=S	0	0	0	0	34.3
CC1C2CC(C/C2=N/NC(=O)c2cccs2)C1(C)C (stereo unspecified)	0	0	0	8.66	0
O=C(N/N=C/c1ccccc1)c1ccc(N2CCCC2=O)cc1	0	0	0	0	0
CSc1ccccc1NC(=O)CN(C)CC(=O)Nc1c(F)cccc1F	0	0	0	0	0
CSc1ccccc1NC(=O)c1c(C)noc1C	0	0	0	0	0
COc1ccccc1N1CCN(C(=O)c2oc3cc(C)c(C)cc3c2C)CC1	0	-	0	-	-
Cc1sc(NC(=O)c2ccco2)c(C(c2cccnc2)N2CCC(C)CC2)c1C (stereo unspecified)	0	0	-7.93	0	0
CCc1nnc(NS(=O)(=O)c2ccc(N=Cc3c(C)[nH]n(-c4cccc(Cl)c4)c3=O)cc2)s1	0	0	0	0	0
CCOc1cc(/C=C2\C(=N)N3N=CSC3=NC2=O)ccc1OS(=O)(=O)c1ccccc1	0	0	0	0	57
O=C(COCc1cc(-c2ccc3c(c2)OCO3)on1)N1CCCCC1	0	0	0	0	0
CCn1cc(C(=O)O)c(=O)c2cc(F)c(N/N=C/c3ccccc3[N+](=O)[O-])cc21	0	0	-9.4	0	0
SMILES	RGS4 inh	MrgX1 antagonist	RGS4 pot	MrgX1 PAM	MrgX1 agonist
Cc1ccc(S(=O)(=O)N2CCC(C(=O)N/N=C/c3cccnc3)CC2)cc1	0	-5.2	0	0	0
O=c1ccnc(Sc2ncccc2[N+](=O)[O-])[nH]1	0	-5.04	0	0	0
COc1ccc(S(=O)(=O)NCc2csc(C)n2)cc1OC	0	0	0	0	0
c1ccc(Nc2ccc3c4c(cccc24)CC3)cc1	0	0	0	0	0
COc1ccc(C2/C(=C(/O)c3ccc(F)cc3)C(=O)C(=O)N2CCCN2CCOCC2)cc1OC (stereo unspecified)	0	0	0	0	0
CCOc1ccc(CC(=O)Nc2cc(=O)n(C)c(=O)n2C)cc1	0	0	0	0	0
CC(=O)Nc1cc(C(=O)N2CCc3ccccc3C2)ccc1Sc1ccc(Cl)cc1	0	0	-8.04	0	0
